# pPAFAH FP inh = pPAFAH (human) enzyme inhibition | inhibition, % at 3.39 µM | 330,000 compounds, 1.5% hits | recombinant pPAFAH, FP-rhodamine probe fluorescence polarization;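 active = inhibition above the mean inhibition across the screen plus 3 SD, cut at about 25% in these data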;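 note: inhibitors block binding of the rhodamine activity-based probe so polarization drops; 0% = enzyme with DMSO and 100% = wells lacking pPAFAH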
# PAFAH2 inh = inhibitors of human PAFAH2; AID 492956; inhibition, % at 3.39 µM; 340,000 compounds, 0.99% hits; recombinant PAFAH2, FP-rhodamine activity probe, fluorescence polarization;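 active = inhibition above the mean over all tested compounds plus 3 SD, cut at about 30% in these data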;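 note: inhibitors block probe labeling of enzyme so polarization drops; 0% = enzyme with DMSO and 100% = wells lacking PAFAH2 protein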
# PREPL inh = inhibitors of human prolyl oligopeptidase-like enzyme PREPL; Q4J6C6; recombinant PREPL, fluorescence polarization activity-based probe; inhibition, % at 5.96 µM; 320,000 compounds, 0.68% hits; in the data active = inhibition above about 43%;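 note: 0% = enzyme with DMSO and 100% = wells lacking enzyme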
# Target sequence (Q4J6C6 whole entry, looked up): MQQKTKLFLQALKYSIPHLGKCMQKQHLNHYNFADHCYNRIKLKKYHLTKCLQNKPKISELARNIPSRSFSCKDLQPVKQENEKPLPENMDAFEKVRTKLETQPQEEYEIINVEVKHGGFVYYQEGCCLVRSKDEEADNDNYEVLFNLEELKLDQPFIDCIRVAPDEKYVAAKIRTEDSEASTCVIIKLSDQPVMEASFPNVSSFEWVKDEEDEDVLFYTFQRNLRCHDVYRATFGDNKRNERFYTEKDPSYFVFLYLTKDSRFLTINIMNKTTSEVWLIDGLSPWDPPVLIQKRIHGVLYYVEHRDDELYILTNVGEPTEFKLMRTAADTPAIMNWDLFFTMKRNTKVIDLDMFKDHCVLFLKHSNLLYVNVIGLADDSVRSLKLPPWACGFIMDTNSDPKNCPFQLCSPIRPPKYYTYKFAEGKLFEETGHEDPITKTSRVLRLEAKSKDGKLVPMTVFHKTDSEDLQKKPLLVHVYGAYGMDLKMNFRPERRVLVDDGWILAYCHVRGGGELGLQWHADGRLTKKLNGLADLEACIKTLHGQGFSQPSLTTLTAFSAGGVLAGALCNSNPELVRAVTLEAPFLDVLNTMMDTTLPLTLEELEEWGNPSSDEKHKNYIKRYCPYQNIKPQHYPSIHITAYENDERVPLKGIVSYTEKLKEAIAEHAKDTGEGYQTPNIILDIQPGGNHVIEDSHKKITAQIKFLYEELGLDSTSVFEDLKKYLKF
# Apaf1 inhib = human Apaf-1 inhibition; reconstituted apoptosome caspase-3 activity, DEVD-Rh110 fluorescence; inhibition, % at 20 µM; 330,000 compounds, 0.71% hits; active = inhibition of at least 40% at 20 µM;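 note: plate controls were DMSO wells for no effect and DEVD-CHO caspase inhibitor wells for full effect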
#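 Material: cell-free apoptosome with Apaf-1, procaspase-3 and caspase-9; Buffer or medium: Hepes pH 7.5 with detergent and BSA; Reagent: cytochrome c trigger plus (Z-DEVD)2-Rh110 caspase-3 substrate; Times: compound with Apaf-1, dATP, procaspase-3 30 min, then 50 min reaction, room temperature; Technique: Rh110 fluorescence intensity.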
# PAFAH1B3 inh = PAFAH1B3 (human) inhibition. AID 492972. recombinant PAFAH1B3, FP-rhodamine probe, fluorescence polarization. Q15102. inhibition, % at 3.39 µM. 340,000 compounds, 0.28% hits;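 active = inhibition above the screen-wide average of all tested compounds plus 3 SD, cut at about 25% in these data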;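 note: 0% = enzyme with DMSO only and 100% = wells lacking PAFAH1B3 protein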
# PAFAH1B2 inh = PAFAH1B2 (human) inhibition; P68402; recombinant PAFAH1B2, FP-rhodamine activity probe, fluorescence polarization; inhibition, % at 3.39 µM; 340,000 compounds, 1.2% hits; AID 492953;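 active = inhibition above the mean of all tested compounds plus 3 SD, cut at about 24% in these data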;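 note: 0% = enzyme with DMSO and 100% = wells lacking PAFAH1B2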
# Numbers without * were called inactive; i = inactive; · = no result shown. In the library only some 3.5% were active in any assay of this set; here they are far more common.
SMILES,pPAFAH FP inh,PAFAH2 inh,PREPL inh,Apaf1 inhib,PAFAH1B3 inh,PAFAH1B2 inh
COc1cccc(CC(=O)N2CCN(Cc3cccc(Cl)c3)CC2)c1,0,-1,-8,12,3,6
O=P(NS(=O)(=O)c1ccc(Cl)cc1)(Oc1ccccc1)Oc1ccccc1,1,-4,1,-12,7,84*
Nc1c(C(=O)NCc2ccco2)c2nc3ccccc3nc2n1CCN1CCOCC1,13,7,13,44*,5,4
COC(=O)C1=C(c2ccccc2OCc2ccccc2)C[C@@H]2CC[C@H]1N2C(=O)NCCCOC(C)C,2,-4,30,22,15,-3
CN1C(=O)N(C)C(=O)C2(Cc3cc([N+](=O)[O-])ccc3N(C)C2c2ccccc2)C1=O (configuration not stated),2,7,-3,-6,3,7
Nc1c(C(=O)OC2CCCCC2)c2nc3ccccc3nc2n1CC1CCCO1 (configuration not stated),8,-5,8,32,9,5
COCC(C)OC(=O)c1c(N)n(Cc2ccco2)c2nc3ccccc3nc12 (configuration not stated),7,-6,7,61*,4,2
C[C@]12C=CC(=O)C=C1CC[C@@H]1C2CC[C@]2(C)OC(=O)CCC12 (some centres not stated),2,0,-2,-2,12,7
CCCOC(=O)c1c(N)n(Cc2cccs2)c2nc3ccccc3nc12,13,-11,-2,29,8,1
CN(C)C(=O)Oc1ccc(-c2cn3cc(Cl)ccc3n2)cc1,-2,-5,-3,-7,-3,-1
CC(NC1=NCCS1)c1ccccc1 (configuration not stated),2,-14,1,-14,4,6
O=C1NC(=O)[C@]2(Cc3ccccc3N3CCN(c4ccccc4)CC32)C(=O)N1c1ccccc1 (some centres not stated),28*,20,18,6,3,4
O=[N+]([O-])c1cc(S(=O)(=O)c2ccc(O)c([N+](=O)[O-])c2)ccc1O,28*,39*,-2,1,29*,14
O=C(NN=Cc1ccc(N(CCCl)CCCl)cc1)C(=O)c1c[nH]c2ccccc12,·,-9,·,·,-19,-12
CC[n+]1c(-c2ccccc2)c2cc(N)ccc2c2ccc(N)cc21,·,82*,·,·,90*,65*
CCN1C(=O)C(=C/C=C/c2ccco2)C(=O)N(CC)C1=S,-28,-58,-47,15,-88,-42
ClCCN1CCSCC1,·,0,·,·,1,5
CCOC(=O)c1ccc2[nH]c(-c3ccc(S(=O)(=O)F)cc3)cc(=O)c2c1,28*,8,1,4,8,8
Cc1ccc(-c2nc3ccc(Cl)cc3n2OC(=O)N(C)C)cc1,2,2,0,17,6,62*
CN1CCN(c2ncc(C=O)s2)CC1,0,5,8,4,4,7
Cc1ccc(C2(O)CCN3CCCCC32)cc1 (configuration not stated),-1,2,5,-2,0,-3
CCN1/C(=C\C=C\C2=[N+](CC)c3ccccc3C2(C)C)C(C)(C)c2ccccc21,-171,-435,i,56*,-429,-283
CCOC(=O)c1c(N)n(Cc2ccco2)c2nc3ccccc3nc12,9,-2,14,28,4,4
COc1cc2[nH]c(=O)n(-c3ccccc3)c(=O)c2cc1OC,0,-1,3,-1,6,0
Cc1ccc(S(=O)(=O)NP(=O)(Oc2ccccc2)Oc2ccccc2)cc1,-2,2,4,-5,24,46*
SMILES,pPAFAH FP inh,PAFAH2 inh,PREPL inh,Apaf1 inhib,PAFAH1B3 inh,PAFAH1B2 inh
CCCCCCn1c(N)c(C(=O)NCCN2CCOCC2)c2nc3ccccc3nc21,6,-4,32,52*,2,1
O=C(c1ccc(N2CCCCC2)c([N+](=O)[O-])c1)N1CCC2(CC1)OCCO2,34*,7,5,-7,3,-1
CCCCn1c(N)c(C(=O)OCCOC)c2nc3ccccc3nc21,4,·,6,24,·,·
O=C(c1ccc(Cl)cc1)N1CCC2(CC1)OCCO2,-1,2,4,-2,5,4
Cc1ccc(S(=O)(=O)N2CCN(C(=O)COC(=O)Cc3ccccc3)CC2)c(C)c1,31*,24,3,15,1,7
O=C1NC(=O)N(CCc2ccc(F)cc2)C(=O)/C1=C/c1ccco1,29*,-17,12,2,2,7
O=c1cccc2n1CC1CC2CN(Cc2cccc(Cl)c2Cl)C1 (configuration not stated),5,-2,9,8,8,6
ClC(Cl)=C(c1ccc(Cl)cc1)c1ccc(Cl)cc1,6,2,2,-2,-1,25*
O=C(Cn1c(=O)c(C(F)(F)F)nc2ccccc21)N1CCC2(CC1)OCCO2,0,1,7,0,3,0
NP(=O)(Oc1ccccc1Cl)Oc1ccccc1Cl,1,-2,9,1,2,24*
Cc1cc(C)n(-c2ccc(NN=C(C#N)C#N)cc2)n1,28*,7,23,-5,4,1
Cc1ccc(OCCOc2cccc(C=C3C(=O)NC(=O)NC3=O)c2)cc1,4,1,5,11,1,39*
O=C1NC(=O)N(c2ccccc2)C(=O)/C1=C/c1ccc(Sc2ccccc2)o1,4,39*,-6,·,6,60*
CCc1ccc2nc(N3CCC(C(=O)N4CCC5(CC4)OCCO5)CC3)sc2c1,29*,1,12,12,4,1
Cc1ccc(C)c(NP(=O)(Oc2ccccc2)Oc2ccccc2)c1,-5,0,-10,22,6,-5
O=P(NS(=O)(=O)c1ccc(Br)cc1)(Oc1ccccc1)Oc1ccccc1,4,7,-2,-13,0,78*
O=c1[nH]c(=S)n(CCC2=CCCCC2)c(O)c1/C=N/Nc1ccccc1,17,9,-23,8,2,35*
O=c1ccc2cc(O[C@@H]3O[C@H](CO)[C@@H](O)[C@H](O)[C@H]3O)c(O)cc2o1,·,1,·,·,10,1
COc1cccc(C2CCN(CC(=O)Nc3cc(Cl)ccc3OC)CC2O)c1 (configuration not stated),33*,-1,7,11,8,4
CN(C)[C@@H]1C(=O)C(C(N)=O)=C(O)[C@@]2(O)C(=O)C3=C(O)c4c(O)ccc(Cl)c4[C@@](C)(O)[C@H]3C[C@@H]12,30*,12,10,·,15,9

# Screening data deposited in PubChem BioAssay by several laboratories.
